Screening data (PubChem)
B2AR ag: beta2AR agonists driving receptor internalization, primary screen, cell-based, FAP fluorogen, flow cytometry | Beta-2 adrenergic receptor (Homo sapiens), P07550 | Am2.2-beta2AR cells | response, % (no concentration beside the values) | 340,000 compounds, 0.43% hits;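 active means response above a set limit, near 3 SD of response in nonfluorescent compounds, cut at about 42% in these data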
ABHD5 PLIN5 PPI: ABHD5-PLIN5 interaction inhibitors, primary screen, cell lysate, split luciferase complementation, luminescence; 360,000 compounds, 0.78% hits; inhibition, % at 4 µM; Perilipin-5 (Homo sapiens) + 1-acylglycerol-3-phosphate O-acyltransferase ABHD5 (Homo …; Split G. princeps luciferase complementation, 4 h;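 active means inhibition above the mean inhibition across every tested compound plus 3 SD, cut at about 22% in these data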;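 further: 0% = DMSO only wells and the 100% control is not disclosed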
PfGluPho inh: PfG6PD enzyme inhibitors, primary screen, biochemical, fluorescence intensity, uHTS; PfGluPho enzyme, NADPH resazurin-diaphorase fluorescence; 350,000 compounds, 0.78% hits; glucose-6-phosphate dehydrogenase-6-phosphogluconolactonase (Plasmodium falciparum 3D7); inhibition, % at 20 µM;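 active means inhibition reaching at least a set limit at 20 µM in the primary screen, cut at about 59% in these data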;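 further: 0% = DMSO wells with substrate and 100% = DMSO wells lacking glucose-6-phosphate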
MC4R ag barr: MC4R agonists recruiting beta-arrestin, primary screen, cell-based, luminescence, agonist arm of biased-ligand search | AID 540308, 2011 | activation, % at 8.9 µM | U2OS MC4R beta-arrestin complementation; percent of melanotan II response, DMSO zero | 360,000 compounds, 0.98% hits;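 active means activation above a per-plate cutoff, the mean activation of sample wells on that plate plus 3 SD, cut at about 8% in these data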
MC4R antagonist: MC4R antagonists of cAMP signaling, primary screen, cell-based, TR-FRET, antagonist arm of biased-ligand search. Melanocortin receptor 4 (Homo sapiens), P32245. MC4R-expressing cells, MTII-stimulated cAMP, LANCE TR-FRET. inhibition, % at 6.5 µM. 360,000 compounds, 0.48% hits;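 active means inhibition above its plate's cutoff, the mean of tested wells on that plate plus 3 SD, cut at about 29% in these data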;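 further: 0% = Melanotan II alone and 100% = Melanotan II plus saturating MCL0020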
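System: U2OS-MC4R stable cell line; Technique: Eu-cAMP/anti-cAMP TR-FRET, emission 671 nm; Repeats: single well per compound; Also added: Melanotan II; Dosing: one concentration, 6.5 µM nominal; Schedule: 30-min compound, 1-h challenge, 1-h detection, room temperature.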
ABHD5 PLIN5 conf: ABHD5-PLIN5 interaction inhibitors, confirmation, biochemical, luminescence; inhibition, % at 4 µM; shares compounds with ABHD5 PLIN5 PPI; 2,200 compounds, 67% hits; AID 651612, 2012; in the data active means inhibition above about 23%;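 further: 0% = DMSO vehicle wells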
HNF4 split-luc: HNF4 dimerization inhibitors, counter-screen for ABHD5-PLIN5 interaction inhibitor project, biochemical, split-luciferase complementation, luminescence; AID 651674, 2012; shares compounds with ABHD5 PLIN5 PPI; inhibition, % at 4 µM; 2,200 compounds, 77% hits;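 active means mean inhibition across replicate wells exceeding the computed hit threshold, cut at about 13% in these data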;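 further: light from luciferase halves that rejoin when HNF4 fusion proteins dimerize; 0% = DMSO only wells and the 100% control is not given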
Target sequence (P41235 whole entry, looked up, the tested form may be a part): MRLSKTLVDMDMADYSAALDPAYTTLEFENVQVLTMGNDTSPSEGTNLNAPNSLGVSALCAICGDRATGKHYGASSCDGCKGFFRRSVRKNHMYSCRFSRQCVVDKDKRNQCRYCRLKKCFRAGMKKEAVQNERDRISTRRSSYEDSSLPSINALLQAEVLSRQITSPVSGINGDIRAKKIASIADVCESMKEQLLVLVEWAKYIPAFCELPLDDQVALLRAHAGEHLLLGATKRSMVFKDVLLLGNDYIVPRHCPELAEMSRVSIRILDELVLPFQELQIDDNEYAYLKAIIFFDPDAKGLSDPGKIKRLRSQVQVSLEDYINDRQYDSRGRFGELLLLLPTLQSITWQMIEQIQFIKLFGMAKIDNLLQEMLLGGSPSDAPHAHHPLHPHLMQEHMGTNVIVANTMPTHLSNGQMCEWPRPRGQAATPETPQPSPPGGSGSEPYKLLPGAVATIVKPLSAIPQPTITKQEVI
The depositor's hits bear a star; / = no result given. This is a sample that favours compounds with a hit; in the whole collection about 3% have one here.

SMILES	B2AR ag	ABHD5 PLIN5 PPI	PfGluPho inh	MC4R ag barr	MC4R antagonist	ABHD5 PLIN5 conf	HNF4 split-luc
CCOC(=O)[C@]12Cc3cc(Cl)ccc3[C@H]1N(CC(=O)OC)C(=O)c1ccccc12	/	38*	/	/	/	32*	34*
CCCCCN1C(=O)c2cc(OC)ccc2[C@@]2(C(=O)OCC)Cc3cc(Cl)ccc3[C@@H]12	/	39*	/	/	/	27*	30*
C=CCNC(=O)c1c(N)n(Cc2ccco2)c2nc3ccccc3nc12	6	36*	32	0	-5	50*	66*
CCc1ccc(N2C(=O)CC(=O)NC2=O)cc1	0	24*	6	-1	-4	8	16*
CCNC(=S)N(C)CCc1cc2c(c(OC)c1C=C1C(=O)N(C)C(=O)N(C)C1=O)OCO2	-12	29*	0	-2	7	10	18*
CC(C)CC(=O)Nc1ccc(S(=O)(=O)N2CC3CC(C2)c2cccc(=O)n2C3)cc1 (stereo not given)	1	-3	-5	-1	7	/	/
O=c1[nH]c(O)c(/C=C2\C=NN=C2c2ccccc2)c(=O)[nH]1	-4	30*	19	-2	0	62*	63*
CCOC(=O)[C@]12Cc3cc4ccccc4cc3[C@H]1N(Cc1ccccc1)C(=O)c1cc(OC)ccc12	/	23*	/	/	/	11	16*
COC(=O)C1=C(c2ccc(OC(F)(F)F)cc2)C[C@@H]2CC[C@H]1N2C(=O)N1CCC(C)CC1	-1	-3	19	-1	-3	/	/
COc1ccccc1-n1c(O)c(C=Nc2c(C)n(C)n(-c3ccccc3)c2=O)c(=O)[nH]c1=O	5	3	-20	1	13	/	/
Cc1c2cnn(CC(=O)N3CCC4(CC3)OCCO4)c(=O)c2c(C)n1Cc1ccc(F)cc1	-1	6	-4	1	2	/	/
Cc1cc(/C=C2\C(=O)NC(=S)N(C)C2=O)c(C)n1C1CCCCC1	0	8	2	1	-10	/	/
CCOC(=O)[C@]12Cc3cc(OC)ccc3[C@H]1N(C1CCCCC1)C(=O)c1ccccc12	/	40*	/	/	/	18	32*
COc1ccc(C2=CC(c3ccc(OC)c(OC)c3)c3c(c4ccccc4oc3=O)O2)cc1OC (stereo not given)	6	-3	17	-1	-9	/	/
COC(=O)C1=C(c2ccc(OC(F)(F)F)cc2)C[C@@H]2CC[C@H]1N2C(=O)NC1CC1	-1	4	-11	0	11	/	/
COc1ccccc1N1C(=O)CC(=O)NC1=O	4	27*	-5	-3	-2	6	36*
CCN1C(=O)NC(=O)/C(=C\c2cn(CC(=O)N3CCCC3)c3ccccc23)C1=O	6	25*	9	-1	14	24*	26*
CC(=NCc1ccc2c(c1)OCO2)c1c(O)n(-c2ccc(C)cc2)c(=O)[nH]c1=O	3	99*	9	-1	3	-2	-2
O=C1NC(=O)N(Cc2ccc(F)cc2)C(=O)/C1=C\C=C\c1ccco1	48*	29*	37	-3	3	96*	62*
COc1cccc(N2C(=O)CC(=O)NC2=O)c1	2	27*	-4	-1	1	8	32*
CCOc1ccc(N2C(=O)NC(=O)/C(=C\c3ccccc3[N+](=O)[O-])C2=O)cc1	6	28*	16	1	10	87*	85*
Cc1ccc(-c2cc(-c3ccc(C)cc3)[n+](-c3ccccc3)c(-c3ccc(C)cc3)c2)cc1	44*	28*	9	7	-3	9	11
CNC(=S)N(C)CCc1cc2c(c(OC)c1/C=C1/C(=O)NC(=O)N(C)C1=O)OCO2	3	35*	16	0	0	9	18*
Cc1ccc(N2C(=O)NC(=O)/C(=C\c3cn(CC(=O)O)c4ccccc34)C2=O)cc1	5	27*	23	0	-7	25*	19*
O=C(NCCN1CCCCC1)c1ccc(Cl)nc1Cl	-1	6	-6	-1	7	/	/
SMILES	B2AR ag	ABHD5 PLIN5 PPI	PfGluPho inh	MC4R ag barr	MC4R antagonist	ABHD5 PLIN5 conf	HNF4 split-luc
CCOC(=O)[C@]12Cc3cc(Cl)ccc3[C@H]1N(C(C)C)C(=O)c1ccccc12	/	33*	/	/	/	25*	29*
CCOC(=O)[C@]12Cc3cc(Cl)ccc3[C@H]1N(C1CCCCC1)C(=O)c1ccccc12	/	51*	/	/	/	40*	39*
CN(C)c1ccc(-[n+]2c(-c3ccccc3)cc(-c3ccccc3)cc2-c2ccccc2)cc1	0	26*	12	8	-11	6	3
O=C1NC(=O)N(c2ccc3c(c2)OCO3)C(=O)/C1=C\c1ccc(N2CCCCC2)o1	-56	2	16	-3	-15	/	/
CC(Cc1ccccc1)NC(=O)CCCCC(=O)NC(C)Cc1ccccc1 (stereo not given)	-1	3	-11	-1	13	/	/
COc1ccc(CNCCc2ccc(Cl)cc2)c(OC)c1OC	0	7	-9	0	0	/	/
CCC(C)c1cnc(CC(C)C)c(=O)n1O (stereo not given)	/	1	/	1	6	/	/
COc1ccc(N2C(=O)CC(N3CC=C(c4ccccc4)CC3)C2=O)cc1 (stereo not given)	-1	5	4	0	8	/	/
Cn1cccc1/C=C1/C(=O)NC(=O)N(Cc2ccc(F)cc2)C1=O	19	4	7	-2	-17	/	/
CC(=O)[C@H]1CCC2C3CC[C@H]4C[C@@H](O)CC[C@]4(C)C3CC[C@@]21C (stereo not given in full)	8	-2	-5	0	-2	/	/
COC(=O)Cn1cc(/C=C2\C(=O)NC(=O)N(c3ccccc3)C2=O)c2ccccc21	27	24*	2	-1	6	44*	38*
CCCCn1nnnc1C(CCSC)N1CCC2(CC1)C(=O)NCN2c1ccccc1 (stereo not given)	/	-6	/	/	/	/	/
O=C(O)CCn1cc(C=C2C(=O)NC(=O)NC2=O)c(-c2ccc(Br)cc2)n1	3	25*	25	0	4	69*	71*
O=C(CF)N(O)c1ccc(C=Cc2ccccc2)cc1	1	37*	15	2	-2	46*	-4
CCN1C(=O)NC(=O)/C(=C\c2cn(CC(=O)N3CCCCC3)c3ccccc23)C1=O	31	26*	2	1	5	20	20*
